# Assay results gathered from unrelated publications.
# Protocols differ between the studies behind these lines.
Compound,organism,test,test system,setting,measurement,result
CCOC(=O)c1nc2ccccc2c(=O)n1Cc1cn(-c2ccccc2OC)nn1,Nakaseomyces glabratus,"microbial growth, broth dilution",ATCC90030,24 h,IC50,81.8 µg/mL
CCCCCCC/C=C/C(=O)N1C(=O)/C(=C(\O)c2ccc(F)cc2)C(=O)C1CC(C)C (centres unmarked),Proteus vulgaris,microbial growth,ATCC33420,,MIC,> 200 µg/mL
Cc1ccc(-n2cc(Cn3c(C(=O)O)nc4ccccc4c3=O)nn2)cc1,Nakaseomyces glabratus,"microbial growth, broth dilution",ATCC90030,24 h,IC50,288 µg/mL
CCOC(=O)C=c1[nH]c(=O)c(=Cc2cn(-c3ccccc3)nc2-c2ccccc2)s1,Bacillus subtilis,"microbial growth, well diffusion",,100000 µg/mL,inhibition zone,14 mm
N=C(NCCCCCCNC(=N)NC(=N)Nc1ccc(Cl)cc1)NC(=N)Nc1ccc(Cl)cc1,Acanthamoeba polyphaga,"parasite growth, resazurin",,96 h,IC50,9.41 µM
CCOC(=O)c1nc2ccccc2c(=O)n1Cc1cn(-c2ccc([N+](=O)[O-])cc2)nn1,Nakaseomyces glabratus,"microbial growth, broth dilution",ATCC90030,24 h,IC50,316 µg/mL
Cc1c(NN=C2SC(C(C#N)=Cc3ccc(Cl)cc3)=NC2=O)c(=O)n(-c2ccccc2)n1C,Bacillus subtilis,"microbial growth, well diffusion",,100000 µg/mL,inhibition zone,17 mm
O=C(O)c1nc2ccccc2c(=O)n1Cc1cn(-c2ccccc2[N+](=O)[O-])nn1,Nakaseomyces glabratus,"microbial growth, broth dilution",ATCC90030,24 h,IC50,487 µg/mL
C[C@@H](c1ncncc1F)[C@](O)(Cn1cncn1)c1ccc(F)cc1F,Acanthamoeba polyphaga,"parasite growth, resazurin",,96 h,IC50,28.9 µM
Cc1c(NN=C2SC(C(C#N)=Cc3ccccc3)=NC2=O)c(=O)n(-c2ccccc2)n1C,Bacillus subtilis,"microbial growth, well diffusion",,100000 µg/mL,inhibition zone,17 mm
CCCCCCC/C=C/C(=O)N1C(=O)/C(=C(/C)O)C(=O)C1Cc1ccc(O)cc1 (centres unmarked),Proteus vulgaris,microbial growth,ATCC33420,,MIC,> 200 µg/mL
O=C1NC(=S)N/C1=C\c1ccc(-c2ccc(N(c3ccccc3)c3ccccc3)cc2)c2ccccc12,Bacillus subtilis,"microbial killing, broth dilution",ATCC6633,,MBC,> 1000 µg/mL
COc1cccc(-n2cc(Cn3c(C(=O)O)nc4ccccc4c3=O)nn2)c1,Nakaseomyces glabratus,"microbial growth, broth dilution",ATCC90030,24 h,IC50,453 µg/mL
C[C@@H]1[C@H](O)[C@@H](C)/C=C/C=C/C=C/C=C/C=C/C=C/C=C/[C@H](O[C@@H]2O[C@H](C)[C@@H](O)[C@H](N)[C@@H]2O)C[C@@H]2O[C@](O)(C[C@@H](O)C[C@@H](O)[C@H](O)CC[C@@H](O)C[C@@H](O)CC(=O)O[C@H]1C)C[C@H](O)[C@H]2C(=O)O,Cryptococcus neoformans,microbial growth,ATCC90113,,IC50,0.26 µM
N#CC(=Cc1cn(-c2ccccc2)nc1-c1ccccc1)C1=NC(=O)CS1,Bacillus subtilis,"microbial growth, well diffusion",,100000 µg/mL,inhibition zone,29 mm
O=C1NC(=S)S/C1=C\c1ccc(-c2ccc(N(c3ccccc3)c3ccccc3)cc2)c2ccccc12,Bacillus subtilis,"microbial killing, broth dilution",ATCC6633,,MBC,> 1000 µg/mL
O=C(O)c1nc2ccccc2c(=O)n1Cc1cn(-c2ccc(F)cc2)nn1,Nakaseomyces glabratus,"microbial growth, broth dilution",ATCC90030,24 h,IC50,422 µg/mL
CCOC(=O)C=c1[nH]c(=O)c(=Cc2cn(-c3ccccc3)nc2-c2ccc(C)cc2)s1,Bacillus subtilis,"microbial growth, well diffusion",,100000 µg/mL,inhibition zone,13 mm
CCCCCCC/C=C/C(=O)N1C(=O)/C(=C(\O)C2CCNCC2)C(=O)C1CC(C)C (centres unmarked),Proteus vulgaris,microbial growth,ATCC33420,,MIC,200 µg/mL
C[C@@H]1[C@H](O)[C@@H](C)/C=C/C=C/C=C/C=C/C=C/C=C/C=C/[C@H](O[C@@H]2O[C@H](C)[C@@H](O)[C@H](N)[C@@H]2O)C[C@@H]2O[C@](O)(C[C@@H](O)C[C@@H](O)[C@H](O)CC[C@@H](O)C[C@@H](O)CC(=O)O[C@H]1C)C[C@H](O)[C@H]2C(=O)O,Cryptococcus neoformans,microbial killing,ATCC90113,,MFC,1.5 µg/mL
